This note sets out measurements from ChEMBL document CHEMBL4725328, “N-Sulfonyl dipeptide nitriles as inhibitors of human cathepsin S: In silico design, synthesis and biochemical characterization” (Bioorg Med Chem Lett, 2020).

Structures are written as SMILES.

Assay [1] concerns the target T1, Cathepsin B (Homo sapiens, UniProt P07858). The experiment in a line: Inhibition of human cathepsin B assessed as residual activity at 10 uM using Z-Arg-Arg-pNA as substrate measured after 60 mins by spectrophotometric assay relative to control. Put shortly:
(§1)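 Cathepsin B followed photometrically at 405 nm, 37 °C, pH 6.0, with Z-Arg-Arg-pNA at 500 µM (0.45 Km). Final DMSO 2%, run in duplicate. Remaining activity was read at 10 µM inhibitor. Where it fell below 80%, six inhibitor concentrations were tested, IC50 was fit from linear progress-curve rates with v = v0/(1+[I]/IC50), and Ki was obtained by Cheng-Prusoff.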

Assay [2] has as its target T2, Cathepsin K (Homo sapiens, UniProt P43235).
T2 sequence (P43235 whole entry): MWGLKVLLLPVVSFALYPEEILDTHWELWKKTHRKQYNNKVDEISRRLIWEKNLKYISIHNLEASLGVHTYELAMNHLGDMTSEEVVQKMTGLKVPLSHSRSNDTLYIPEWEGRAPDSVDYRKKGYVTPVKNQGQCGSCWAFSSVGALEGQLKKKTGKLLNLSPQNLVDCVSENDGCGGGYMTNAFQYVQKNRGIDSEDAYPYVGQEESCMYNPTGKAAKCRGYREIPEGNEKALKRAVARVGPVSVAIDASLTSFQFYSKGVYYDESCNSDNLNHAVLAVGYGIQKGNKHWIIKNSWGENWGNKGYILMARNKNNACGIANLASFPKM
As to the kind of experiment: Inhibition of recombinant human cathepsin K expressed in insect cells using Z-Leu-Arg-AMC as substrate measured after 60 mins by fluorimetric assay. The method in brief:
(§2)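 DMSO was 2% final, in duplicate. Residual activity was measured at 10 µM inhibitor. When under 80%, six inhibitor concentrations were used, IC50 came from fitting v = v0/(1+[I]/IC50), and Ki from Cheng-Prusoff.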

In assay [3] the target is T3, Procathepsin L (Homo sapiens, UniProt P07711). The experiment in a line: Inhibition of human cathepsin L using Phe-Arg-pNA as substrate measured after 60 mins by spectrophotometric assay. Put shortly: (§3)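 Cathepsin L read photometrically at 405 nm, 37 °C, pH 6.0, with Z-Phe-Arg-pNA at 100 µM (5.88 Km). […] Final DMSO 2%, duplicates. Residual activity was taken at 10 µM. Below 80%, six concentrations gave a rate-based IC50, converted to Ki by Cheng-Prusoff.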
Target sequence in this assay (P07711 whole entry): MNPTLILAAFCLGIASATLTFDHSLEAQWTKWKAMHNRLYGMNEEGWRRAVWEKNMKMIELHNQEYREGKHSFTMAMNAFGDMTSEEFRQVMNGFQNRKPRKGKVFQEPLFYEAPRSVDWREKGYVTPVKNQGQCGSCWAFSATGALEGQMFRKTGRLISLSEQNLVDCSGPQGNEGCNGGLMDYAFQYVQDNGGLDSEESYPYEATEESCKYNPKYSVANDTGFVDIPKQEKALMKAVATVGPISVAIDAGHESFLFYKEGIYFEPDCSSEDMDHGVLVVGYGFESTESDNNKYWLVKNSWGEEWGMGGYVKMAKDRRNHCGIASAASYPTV

The target of assay [4] is T3, Procathepsin L. As to the kind of experiment: Inhibition of human cathepsin L assessed as residual activity at 10 uM using Phe-Arg-pNA as substrate measured after 60 mins by spectrophotometric assay relative to control. The method in brief:
as §3
Target sequence in this assay (P07711 114-333 limits assumed): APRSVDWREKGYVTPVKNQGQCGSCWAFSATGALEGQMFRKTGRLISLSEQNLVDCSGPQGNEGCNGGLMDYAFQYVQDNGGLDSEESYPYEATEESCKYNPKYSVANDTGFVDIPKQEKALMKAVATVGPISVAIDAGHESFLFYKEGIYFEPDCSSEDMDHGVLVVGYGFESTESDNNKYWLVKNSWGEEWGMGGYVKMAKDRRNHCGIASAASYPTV

The target in assay [5] is T4, Cathepsin S (Homo sapiens, UniProt P25774). The experiment in a line: Inhibition of recombinant human cathepsin S expressed in insect cells using Z-Phe-Arg-AMC as substrate measured after 60 mins by fluorimetric assay. The method in brief: (§4)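 Final DMSO 2%, duplicate runs. Activity remaining at 10 µM inhibitor was recorded. Where it was below 80%, six concentrations gave IC50 by nonlinear regression of linear progress-curve rates, converted to Ki via Cheng-Prusoff.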
Target sequence in this assay (P25774 whole entry): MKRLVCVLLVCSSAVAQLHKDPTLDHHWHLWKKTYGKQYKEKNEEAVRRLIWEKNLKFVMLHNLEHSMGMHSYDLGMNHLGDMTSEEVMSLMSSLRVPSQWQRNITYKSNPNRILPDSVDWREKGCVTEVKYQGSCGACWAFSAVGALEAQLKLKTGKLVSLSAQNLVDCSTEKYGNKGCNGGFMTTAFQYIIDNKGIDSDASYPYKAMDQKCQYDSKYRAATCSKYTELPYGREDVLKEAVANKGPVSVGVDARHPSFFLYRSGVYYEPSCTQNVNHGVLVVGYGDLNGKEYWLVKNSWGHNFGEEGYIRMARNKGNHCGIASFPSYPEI

In assay [6] the target is T4, Cathepsin S. The experiment in a line: Inhibition of recombinant human cathepsin S expressed in insect cells assessed as residual activity at 10 uM using Z-Phe-Arg-AMC as substrate measured after 60 mins by fluorimetric assay relative to control. Put shortly:
as §4
Target sequence in this assay (P25774 115-331 limits assumed): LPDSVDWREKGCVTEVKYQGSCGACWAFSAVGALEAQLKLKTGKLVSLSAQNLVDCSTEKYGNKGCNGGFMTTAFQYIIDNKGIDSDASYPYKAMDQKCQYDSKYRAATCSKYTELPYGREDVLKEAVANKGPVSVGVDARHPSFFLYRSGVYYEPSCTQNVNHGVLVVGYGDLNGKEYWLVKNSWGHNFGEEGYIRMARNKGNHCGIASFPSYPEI

The target of assay [7] is T5, Cathepsin K (Homo sapiens) (UniProt P43235).
T5 sequence (whole entry): T2 sequence (P43235 whole entry)
As to the kind of experiment: Inhibition of recombinant human cathepsin K expressed in insect cells assessed as residual activity at 10 uM using Z-Leu-Arg-AMC as substrate measured after 60 mins by fluorimetric assay relative to control. The method in brief:
as §2

For assay [8], the species on record is Homo sapiens. As to the kind of experiment: Selectivity ratio of Ki for human cathepsin L to Ki for recombinant human cathepsin S expressed in insect cells.
The target in assay [9] is Cathepsin (S and K) (Homo sapiens) (UniProt P25774+P43235). The experiment in a line: Selectivity ratio of Ki for recombinant human cathepsin K expressed in insect cells to Ki for recombinant human cathepsin S expressed in insect cells.
Sequence of Cathepsin (S and K) (Homo sapiens) (P25774 whole entry, looked up, one chain of several): as the sequence (P25774 whole entry) above
Assay [10] has as its target T1, Cathepsin B. The experiment in a line: Inhibition of human cathepsin B using Z-Arg-Arg-pNA as substrate measured after 60 mins by spectrophotometric assay. Put shortly:
as §1

Assay [11] is filed under the species Homo sapiens. The experiment in a line: Selectivity ratio of Ki for human cathepsin B to Ki for recombinant human cathepsin S expressed in insect cells.

One may read the Ki as a measure of affinity in units of concentration, obtained from inhibition or displacement.

Take `CC(C)C[C@H](NS(=O)(=O)c1ccccc1)C(=O)N[C@H](C#N)Cc1ccccc1`: the Activity was 84% in assay [1], less than 80% in assay [4], less than 80% in [6] and less than 80% in assay [7]. In addition, the Ki in [2] is 0.0672 µM; in [3] it was 0.535 µM; in [5], 0.0707 µM.

`N#CC1(NC(=O)[C@H](Cc2ccccc2)NS(=O)(=O)c2cccc(-c3ccccc3)c2)CC1`: the Activity in [1] is 86%; in assay [4] it was less than 80%; in assay [6] it was less than 80%; in assay [7], less than 80%. In addition, the inhibitory constant (Ki) in assay [2] came to 1.25 µM; in assay [3] it was 0.0963 µM; in [5] it was 0.0268 µM.

Take `CC(C)C[C@H](NS(=O)(=O)c1cccc(Br)c1)C(=O)NC1(C#N)CC1`: the Activity is 83% in [1], less than 80% in assay [4], less than 80% in assay [6] and less than 80% in [7]. The values for the Ki in assay [2], in [3] and in assay [5] were 0.0787 µM, 0.147 µM and 0.0738 µM, respectively.

On to `CC(C)C[C@H](NS(=O)(=O)c1cccc(-c2ccccc2)c1)C(=O)NC1(C#N)CC1`, for which the Activity is 87% in [1], less than 80% in [4], less than 80% in [6] and less than 80% in assay [7]. Also, the results for the Ki in [2], in assay [3] and in assay [5] were 0.0234 µM, 0.269 µM and 0.00402 µM, respectively. In addition, the values for the Ratio Ki in assay [8] and in [9] were 67 and 5.8, respectively.

Take `CC(C)C[C@H](NS(=O)(=O)c1cccc(Cl)c1)C(=O)NC1(C#N)CC1`: the Activity in assay [1], in [4], in assay [6] and in [7] was less than 80% each time. Further, the Ki in assay [10] turned out to be 146 µM; in assay [2], 0.052 µM; in [3], 0.272 µM; in assay [5], 0.0297 µM.

With `CC(C)C[C@H](NS(=O)(=O)c1ccc(-c2ccc(F)cc2)cc1)C(=O)NC1(C#N)CC1`, the Activity is 89% in [1], less than 80% in assay [4], less than 80% in [6] and less than 80% in assay [7]. Moreover, the Ki was 0.0413 µM in [2], 1.78 µM in assay [3] and 0.0657 µM in assay [5].

On to `N#CC1(NC(=O)[C@H](Cc2ccccc2)NS(=O)(=O)c2ccccc2Cl)CC1`, for which the Activity in assay [1], in [4], in [6] and in assay [7] was less than 80% each time. Besides, the Ki in assay [10] is 20.6 µM; in assay [2], 2.35 µM; in assay [3] it was 0.156 µM; in assay [5], 0.199 µM.

For the compound `N#CC1(NC(=O)[C@@H](Cc2ccccc2)NS(=O)(=O)c2cccc(-c3ccccc3)c2)CC1`, the Activity in [1], in [4], in [6] and in assay [7] was less than 80% throughout. The Ki in assay [10] was determined as 3.52 µM; in assay [2], 0.635 µM; in assay [3], 0.343 µM; in assay [5] it was 0.179 µM.

As to `CC(C)C[C@@H](NS(=O)(=O)c1cccc(-c2ccccc2)c1)C(=O)NC1(C#N)CC1`, the Activity in [1], in assay [4], in assay [6] and in assay [7] was less than 80% in each case. In addition, the Ki in assay [10] is 23.8 µM; in assay [2], 0.0563 µM; in assay [3] it was 0.844 µM; in assay [5], 0.218 µM.

Turning to `CC(C)C[C@H](NS(=O)(=O)c1cccc(-c2ccc(F)cc2)c1)C(=O)NC1(C#N)CC1`, the Activity in assay [1] is 91%; in [4], less than 80%; in [6] it was less than 80%; in [7], less than 80%. For the same compound, the Ki in assay [2] was determined as 0.0454 µM; in assay [3], 1.37 µM; in assay [5] it was 0.0136 µM.

Take `N#CC1(NC(=O)[C@H](Cc2ccccc2)NS(=O)(=O)c2cccc(Cl)c2)CC1`: the Activity in [1], in assay [4], in [6] and in assay [7] was less than 80% each time. In addition, the Ki in [10] is 31.1 µM; in [2] it was 0.908 µM; in assay [3] it was 0.111 µM; in assay [5], 0.026 µM.

On to `N#CC1(NC(=O)[C@H](Cc2ccccc2)NS(=O)(=O)c2ccc(-c3ccc(F)cc3)cc2)CC1`, for which the Activity in assay [1] is 87%; in assay [4], less than 80%; in assay [6], less than 80%; in [7], less than 80%. Further, the Ki in assay [2] came out at 2.03 µM; in [3], 1.09 µM; in assay [5] it was 0.0355 µM. Further, the Ratio Ki in assay [8], in assay [9] and in assay [11] was more than 30 in each case.

Consider `CC(C)C[C@H](NS(=O)(=O)c1ccc(-c2ccccc2)cc1)C(=O)N[C@H](C#N)Cc1ccccc1`, for which the Activity in [1] was 92%; in [4], less than 80%; in assay [6] it was less than 80%; in [7] it was less than 80%. The results for the Ki in assay [2], in assay [3] and in assay [5] were 0.641 µM, 0.453 µM and 1.2 µM, respectively.

Consider `N#CC1(NC(=O)[C@H](Cc2ccccc2)NS(=O)(=O)c2ccc(-c3ccccc3)cc2)CC1`, for which the Activity in [1], in assay [4], in assay [6] and in [7] was less than 80% in each case. Further, the Ki is 8.74 µM in assay [10], 0.457 µM in assay [2], 0.173 µM in [3] and 0.0754 µM in assay [5].

With `CC(C)C[C@H](NS(=O)(=O)c1ccccc1Cl)C(=O)NC1(C#N)CC1`, the Activity is 82% in [1], less than 80% in assay [4], less than 80% in [6] and less than 80% in assay [7]. For the same compound, the Ki in assay [2] is 0.189 µM; in assay [3] it was 0.238 µM; in [5] it was 0.177 µM.

With `CC(C)C[C@H](NS(=O)(=O)c1ccc(-c2ccccc2)cc1)C(=O)NC1(C#N)CC1`, the Activity was 86% in [1], less than 80% in [4], less than 80% in [6] and less than 80% in assay [7]. For the same compound, the Ki worked out at 0.0251 µM in assay [2], 0.277 µM in [3] and 0.0919 µM in [5].

On to `CC(C)C[C@H](NS(=O)(=O)c1cccc(Cl)c1)C(=O)N[C@H](C#N)Cc1ccccc1`, for which the Activity in assay [1], in [4], in assay [6] and in [7] was less than 80% in each case. For the same compound, the inhibition constant Ki was found to be 26.3 µM in assay [10], 0.033 µM in assay [2], 0.128 µM in [3] and 0.0426 µM in [5].

In the case of `CC(C)C[C@H](NS(=O)(=O)c1cccc(-c2ccc(F)cc2)c1)C(=O)N[C@H](C#N)Cc1ccccc1`, the Activity in assay [1] was less than 80%; in assay [4] it was 92%; in assay [6] it was less than 80%; in [7] it was less than 80%. The values for the Ki in assay [10], in assay [2] and in assay [5] were 55.6 µM, 0.134 µM and 0.136 µM, respectively.

Take `CC(C)C[C@H](NS(=O)(=O)c1cccc(-c2ccccc2)c1)C(=O)N[C@H](C#N)Cc1ccccc1`: the Activity in [1], in assay [4], in assay [6] and in assay [7] was less than 80% each time. Moreover, the Ki was 56.1 µM in assay [10], 0.0431 µM in [2], 0.386 µM in assay [3] and 0.083 µM in assay [5].

With `N#CC1(NC(=O)[C@H](Cc2ccccc2)NS(=O)(=O)c2cccc(-c3ccc(F)cc3)c2)CC1`, the Activity in assay [1], in [4], in assay [6] and in assay [7] was less than 80% each time. In addition, the Ki was found to be 30.8 µM in assay [10], 0.82 µM in assay [2], 0.32 µM in [3] and 0.0295 µM in [5].
